Reference: ChEMBL document CHEMBL2203144, “Synthesis and evaluation of antimicrobial activity of 4H-pyrimido[2,1-b]benzothiazole, pyrazole and benzylidene derivatives of curcumin” (Eur J Med Chem, 2012)
Activity calls are given as the source filed them. The rule behind the calls is not given here.

Key:
Salmonella typhi = experiment: Antibacterial activity against Salmonella typhi ATCC 15499 after 24 hrs by broth microdilution method; format: functional, Salmonella enterica subsp. enterica serovar Typhi
How it was run: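 Broth microdilution in brain heart infusion broth in microwells. Inoculum was prepared from 16 h cultures adjusted to the 0.5 McFarland standard (1.5 × 10⁸ CFU/mL). Compounds were serially diluted from 20 down to 0.625 µM/mL and added to the broth, followed by the bacterial culture. Plates were incubated 24 h at 37 °C, with optical density read. MIC95 was the lowest concentration giving no turbidity. Inoculum and broth controls were included.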

Aspergillus fumigatus [1] = experiment: Antifungal activity against Aspergillus fumigatus after 72 hrs by agar disk diffusion method; format: functional
How it was run: (§1)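 Sterile filter-paper discs dipped in the acetone dilutions of compound (20–0.315 µM/mL), then dried to remove acetone. Sabouraud dextrose agar plates spread with 1 mL fungal culture. Discs placed aseptically; one drug-free disc served as growth control; fluconazole reference. Plates incubated upright 72 h at 28 °C. Zone of inhibition measured in mm with a scale.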

Staphylococcus aureus = experiment: Antibacterial activity against Staphylococcus aureus ATCC 11632 after 24 hrs by broth microdilution method; format: functional
How it was run: (§2)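 Microwell broth dilution in brain heart infusion broth (nutrient broth adjusted to pH 7.0). Inoculum from 16 h cultures, adjusted to 0.5 McFarland (1.5 × 10⁸ CFU/mL). 10 µL compound (serial dilutions 20 down to 0.625 or 0.312 µM/mL) plus 10 µL culture added to 150 µL broth. Incubated 24 h at 37 °C. MIC95 is the lowest concentration with no turbidity. Ciprofloxacin reference; inoculum and broth controls.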

Aspergillus flavus [2] = experiment: Antifungal activity against Aspergillus flavus after 72 hrs by broth dilution method; format: functional
How it was run: (§3)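 Compounds and fluconazole reference were dissolved in acetone at 120 µM/mL and serially diluted to 20–0.315 µM/mL. 10 µL compound plus 10 µL fungal culture broth added to 150 µL Sabouraud dextrose medium per well. Optical density recorded, then incubated 72 h at 28 °C. MIC95 taken from absence of turbidity. Acetone-at-same-dilution solvent control.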

Providencia rettgeri = experiment: Antibacterial activity against Providencia rettgeri DRDE after 24 hrs by broth microdilution method; format: functional; how it was run: as §2
Escherichia coli = experiment: Antibacterial activity against Escherichia coli ATCC 35218 after 24 hrs by broth microdilution method; format: functional; how it was run: as §2
[3] = Cytotoxicity against human L123 cells after 48 hrs by MTT assay; format: cell-based
How it was run: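 MTT assay. 2×10³ cells per well in MEM + 10% FBS, attached 24 h, then treated at 5, 10, 20, 50 and 100 µM/mL for 48 h; controls received medium with 0.2% DMSO. Duplicate treatments. Cells PBS-washed, given MTT (stock 1 mg/mL) for 4 h at 37 °C. Formazan dissolved in DMSO, read at 590 nm. IC50 is the concentration reducing viability by 50%.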

Bacillus cereus = experiment: Antibacterial activity against Bacillus cereus MTCC 7350 after 24 hrs by broth microdilution method; format: functional; how it was run: as §2
Aspergillus niger [4] = experiment: Antifungal activity against Aspergillus niger after 72 hrs by broth dilution method; format: functional; how it was run: as §3
Aspergillus flavus [5] = experiment: Antifungal activity against Aspergillus flavus after 72 hrs by agar disk diffusion method; format: functional; how it was run: as §1
Aspergillus niger [6] = experiment: Antifungal activity against Aspergillus niger after 72 hrs by agar disk diffusion method; format: functional; how it was run: as §1
Aspergillus fumigatus [7] = experiment: Antifungal activity against Aspergillus fumigatus after 72 hrs by broth dilution method; format: functional; how it was run: as §3
Pseudomonas aeruginosa = experiment: Antibacterial activity against Pseudomonas aeruginosa ATCC 23564 after 24 hrs by broth microdilution method; format: functional; how it was run: as §2

| Compound | MIC95 (Salmonella typhi) [uM/ml] | inhibition zone (IZ) (Aspergillus fumigatus [1]) | MIC95 (Staphylococcus aureus) | MIC95 (Aspergillus flavus [2]) | MIC95 (Providencia rettgeri) | MIC95 (Escherichia coli) | IC50 [3] [uM/ml] | MIC95 (Bacillus cereus) [uM/ml] | MIC95 (Aspergillus niger [4]) | inhibition zone (IZ) (Aspergillus flavus [5]) | inhibition zone (IZ) (Aspergillus niger [6]) | MIC95 (Aspergillus fumigatus [7]) | MIC95 (Pseudomonas aeruginosa) | MIC95 (Salmonella typhi; Salmonella enterica subsp. enterica serovar Typhi) |
| --- | --- | --- | --- | --- | --- | --- | --- | --- | --- | --- | --- | --- | --- | --- |
| COc1cc(/C=C/C(=O)C2=C(/C=C/c3ccc(O)c(OC)c3)N=C3Sc4ccccc4N3C2c2ccccc2)ccc1O (stereo not drawn) | 20 | inactive | 20 uM/ml | inactive | 20 uM/ml | inactive | > 100 | 5 | inactive | inactive | inactive | inactive | 10 uM/ml |  |
| COc1cc(/C=C/C(=O)C2=C(/C=C/c3ccc(O)c(OC)c3)N=C3Sc4ccccc4N3C2c2ccc(O)cc2)ccc1O (stereo not drawn) | 20 | 12 mm | 1.25 uM/ml | inactive | inactive | 5 uM/ml |  | 2.5 | inactive | inactive | inactive | 5 uM/ml | 10 uM/ml |  |
| COc1cc(C=C(C(=O)/C=C/c2ccc(O)c(OC)c2)C(=O)/C=C/c2ccc(O)c(OC)c2)ccc1O | 5 | inactive | 2.5 uM/ml | 1.25 uM/ml | 2.5 uM/ml | inactive | > 100 | 1.25 | inactive | 20 mm | inactive | inactive | 2.5 uM/ml |  |
| COc1cc(/C=C/C(=O)CC(=O)/C=C/c2ccc(O)c(OC)c2)ccc1O [CURCUMIN] | 20 | 12 mm | 20 uM/ml | inactive | 20 uM/ml | 20 uM/ml |  | 10 | 20 uM/ml | inactive | 9 mm | 20 uM/ml | inactive |  |
| COc1cc(/C=C/C(=O)C(=Cc2ccccc2)C(=O)/C=C/c2ccc(O)c(OC)c2)ccc1O | 2.5 | 15 mm | 1.25 uM/ml | inactive | 0.625 uM/ml | 1.25 uM/ml |  | 0.625 | inactive | inactive | inactive | 2.5 uM/ml | inactive |  |
| COc1cc(/C=C/C(=O)C2=C(/C=C/c3ccc(O)c(OC)c3)N=C3Sc4ccccc4N3C2c2c(Cl)cccc2Cl)ccc1O (stereo not drawn) |  | inactive | inactive | inactive | 10 uM/ml | 20 uM/ml | > 100 | 5 | inactive | inactive | inactive | inactive | 20 uM/ml | inactive |
| O=C(O)c1cn(C2CC2)c2cc(N3CCNCC3)c(F)cc2c1=O [CIPROFLOXACIN] | 2.5 |  | 1.25 uM/ml |  | 1.25 uM/ml | 1.25 uM/ml |  | 0.625 |  |  |  |  | 1.25 uM/ml |  |
| COc1cc(/C=C/c2cc(/C=C/c3ccc(O)c(OC)c3)n(C(N)=S)n2)ccc1O | 2.5 | 25 mm | 1.25 uM/ml | 1.25 uM/ml | 1.25 uM/ml | inactive |  | 0.625 | 2.5 uM/ml | 20 mm | 22 mm | 2.5 uM/ml | 2.5 uM/ml |  |
